Values belong to the compound of their own block, whether it stands above or below them.
Key:
1483 HNSCC cells = experiment: Cell imaging assay, fluorescence microscopy; format: cell-based
Procedure, shortened: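 1483 HNSCC cells in HBSS/Tyrode's, grown to 50% confluency, given 200 nM probe for 0.25 h at 37 °C, washed three times, imaged (propidium iodide filter, 0.5 s exposure, gain 2) at 0.5 and 3 h post-addition. Intensity read at 586/607 nm. Triplicates; Welch-corrected unpaired t test, error as standard error.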

Photophysical properties = format: physicochemical
Procedure, shortened: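 Samples were diluted to 1 μM and scanned on a photon-counting fluorometer in a 10 x 4 mm cuvette at 25 °C, with excitation/emission spectra recorded in triplicate. Quantum yield was taken relative to a reference fluorophore standard. Extinction coefficient came from absorbance spectra (10 mm pathlength) at 10, 8, 6, 4 and 2 μM dilutions.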

[1] = molecular target: T1, COX-2 in 1483 HNSCC cells (Homo sapiens, UniProt P35354); experiment: Cell-based COX-2 inhibition assay in intact 1483 HNSCC cells; details: read-out: IC50, cellular COX-2 inhibition
T1 sequence (P35354 18-604): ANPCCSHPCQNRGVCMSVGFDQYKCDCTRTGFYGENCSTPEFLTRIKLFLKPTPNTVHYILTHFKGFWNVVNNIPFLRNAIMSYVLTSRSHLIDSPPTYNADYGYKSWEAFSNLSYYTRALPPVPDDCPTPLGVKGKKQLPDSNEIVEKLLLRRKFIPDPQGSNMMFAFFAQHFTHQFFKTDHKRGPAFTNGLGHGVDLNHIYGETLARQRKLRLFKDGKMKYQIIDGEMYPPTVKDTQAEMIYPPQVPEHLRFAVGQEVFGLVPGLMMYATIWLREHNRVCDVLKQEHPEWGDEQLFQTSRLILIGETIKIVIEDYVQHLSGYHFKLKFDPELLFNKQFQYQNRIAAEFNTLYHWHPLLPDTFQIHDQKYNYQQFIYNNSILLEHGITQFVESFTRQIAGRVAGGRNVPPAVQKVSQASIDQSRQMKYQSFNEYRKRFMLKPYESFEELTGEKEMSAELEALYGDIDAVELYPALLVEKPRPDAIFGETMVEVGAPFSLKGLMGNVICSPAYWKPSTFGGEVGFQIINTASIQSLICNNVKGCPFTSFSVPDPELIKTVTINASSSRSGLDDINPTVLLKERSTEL

[2] = In vivo pharmacokinetic assay, plasma concentration by LC-MS; details: CD-1 mice, 10 mg/kg i.p.
[3] = tested on: COX-2 and ROS in carrageenan-induced inflamed footpad; experiment: Fluorescence imaging of carrageenan-induced footpad inflammation; format: in vivo, C57BL/6 mice
mCOX-2 = molecular target: T2, mCOX-2 (Mus musculus, UniProt Q05769); experiment: Purified COX-2 isozyme inhibition, TLC assay with [1-14C]arachidonic acid; format: biochemical; details: read-out: IC50, inhibition of COX-2, 14C-arachidonic acid substrate
T2 sequence (Q05769 18-604): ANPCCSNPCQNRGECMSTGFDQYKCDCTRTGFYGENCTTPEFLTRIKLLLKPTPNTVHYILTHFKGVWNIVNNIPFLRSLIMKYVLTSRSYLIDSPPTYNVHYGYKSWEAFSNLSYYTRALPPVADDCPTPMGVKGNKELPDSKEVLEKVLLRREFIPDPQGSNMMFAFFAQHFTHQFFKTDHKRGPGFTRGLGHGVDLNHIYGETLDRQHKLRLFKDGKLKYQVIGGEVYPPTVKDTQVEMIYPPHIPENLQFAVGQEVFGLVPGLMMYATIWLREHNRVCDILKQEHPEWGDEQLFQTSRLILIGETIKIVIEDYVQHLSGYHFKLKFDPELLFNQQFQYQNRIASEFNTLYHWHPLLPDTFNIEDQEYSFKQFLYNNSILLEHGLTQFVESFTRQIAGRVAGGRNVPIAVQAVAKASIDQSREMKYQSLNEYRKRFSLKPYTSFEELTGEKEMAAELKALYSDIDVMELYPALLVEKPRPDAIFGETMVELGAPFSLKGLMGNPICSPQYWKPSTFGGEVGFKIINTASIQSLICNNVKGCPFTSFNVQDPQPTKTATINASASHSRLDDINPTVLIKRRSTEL

[4] = tested on: ROS in carrageenan-induced inflamed footpad; experiment: Chemiluminescence imaging of ROS in carrageenan-induced footpad inflammation; format: in vivo, C57BL/6 mice; details: luminol 5 mg/kg i.v.
[5] = 200 nM, 1483 HNSCC cells, after washout

Compound: Cc1ccc(-c2cc(C(F)(F)F)nn2-c2ccc(S(N)(=O)=O)cc2)cc1 [celecoxib, reference compound]
effect of preincubation on fluorocoxib Q-H labeling of 1483 HNSCC cells (1483 HNSCC cells; pretreatment before fluorocoxib Q-H): blocked

extinction coefficient (ε) (Photophysical properties; at 579 nm): 45 mM⁻¹ cm⁻¹
quantum yield (Φfl) (Photophysical properties; at 602 nm, FA used as standard for comparison): 0.93
Compound: COc1ccc2c(c1)c(CC(=O)NCCCCNC(=O)c1ccc(C3=c4cc5c6c(c4Oc4c3cc3c7c4CCCN7CCC3)CCC[N+]=6CCC5)c(C(=O)O)c1)c(C)n2C(=O)c1ccc(Cl)cc1 [FA, fluorocoxib A, reference compound]

IC50 [1]: 280 nM
extinction coefficient (ε) (Photophysical properties; at 586 nm): < 0.4 mM⁻¹ cm⁻¹
quantum yield (Φfl) (Photophysical properties; at 607 nm): < 0.19
plasma half-life [2]: exceeds 24 h
IC50 (mCOX-2): 330 nM
Compound: fluorocoxib Q [FQ]
cell fluorescence at 0.5 h post-addition (1483 HNSCC cells; [5]): low fluorescence intensity
cell fluorescence at 3 h post-addition (1483 HNSCC cells; [5]): strong fluorescence
fold increase in fluorescence, inflamed over non-inflamed footpads ([3]; 5 mg/kg i.p., imaging 24 h post-injection, average): 9 fold
fluorescence in inflamed footpad (mean ± sd) ([3]; 5 mg/kg i.p., imaging 24 h post-injection, n = 8, p < 0.001): 7.84x10^8 ± 1.25x10^8
background signal in non-inflamed footpad ([3]; wild-type C57BL/6 mice, FQ versus CF3-FA): extremely low background signal

IC50 [1]: 260 nM
extinction coefficient (ε) (Photophysical properties; at 586 nm): 44 mM⁻¹ cm⁻¹
quantum yield (Φfl) (Photophysical properties; at 607 nm): 0.90
IC50 (mCOX-2): 240 nM
Compound: fluorocoxib Q-H [FQ-H]
fluorescence labeling of 1483 HNSCC cells (1483 HNSCC cells; fluorocoxib Q-H alone, after repetitive washing): strong perinuclear fluorescence

Compound: Nc1cccc2c(=O)[nH][nH]c(=O)c12 [luminol]
fold luminescence, inflamed versus control footpads [4]: 12 fold
chemiluminescence emission in inflamed footpads (mean ± sd) ([4]; 6 h after carrageenan, n = 8, p < 0.0004): 1251.5 ± 94.9

Reference: paper PMC10464600 (ACS chemical biology, 2022)
